{"data": "Published values of several laboratories", "note": "Each line is one published result; the experiments were not run side by side."}
{"SMILES": "C#Cc1ccc2c(c1)C(c1ccccn1)=NCc1c(-c3cnco3)ncn1-2.Cl", "test system": "water", "setting": "10 min, 37 °C", "endpoint": "kinetic solubility", "value": "2400 µg/mL"}
{"SMILES": "CC[C@H](C)[C@H](NC(C)=O)C(=O)N[C@H]1CSSC[C@@H](C(=O)N[C@H](C(N)=O)[C@@H](C)O)NC(=O)[C@H](CCCNC(=N)N)NC(=O)[C@H](Cc2c[nH]cn2)NC(=O)[C@@](C)(CC)NC(=O)CNC(=O)[C@H](Cc2c[nH]c3ccccc23)NC(=O)[C@H](CC(=O)O)NC(=O)[C@H](CCC(N)=O)NC(=O)[C@H](Cc2c[nH]c3ccccc23)NC(=O)[C@H](C(C)C)NC1=O", "test system": "PBS", "setting": "pH 7.4", "endpoint": "solubility", "value": "3600 µg/mL"}
{"SMILES": "COc1ccc2[nH]cc(CCN(C)C)c2c1", "test": "potentiometric", "test system": "water", "endpoint": "pKa", "value": 9.1}
{"SMILES": "Cc1ncc(C)n2nc(/C=C/c3nc(N4CCCC4)cc(N4CCOCC4)n3)nc12", "test system": "male beagle dog, plasma", "setting": "oral, 0.3 mg/kg", "endpoint": "bioavailability", "value": "42%"}
{"SMILES": "CC1(C)CC(NC(=O)C(=O)Nc2ccc(Cl)cc2)CC(C)(C)N1", "tested on": "Cf2Th-CCR5", "test": "cell growth or viability, MTS", "setting": "48 h", "endpoint": "CC50", "value": "> 100 µM"}
{"SMILES": "CC[C@H](C)[C@H](NC(=O)[C@H](CCCNC(=N)N)NC(=O)[C@H](CCC(=O)O)NC(C)=O)C(=O)N[C@H]1CSSC[C@@H](C(=O)N[C@H](C(N)=O)[C@@H](C)O)NC(=O)[C@H](CCCNC(=N)N)NC(=O)[C@H](Cc2c[nH]cn2)NC(=O)[C@H](Cc2cccc3ccccc23)NC(=O)CNC(=O)[C@H](Cc2c[nH]c3ccccc23)NC(=O)[C@H](CC(=O)O)NC(=O)[C@H](CCC(N)=O)NC(=O)[C@H](Cc2c[nH]c3ccccc23)NC(=O)[C@H](C(C)C)NC1=O", "test system": "PBS", "setting": "pH 7.4", "endpoint": "solubility", "value": "380 µg/mL"}
{"SMILES": "N[C@@H]1C[C@H]1c1ccccc1 (racemic)", "tested on": "Cytochrome P450 2A6 (CYP2A6, Homo sapiens, UniProt P11509)", "test": "enzyme activity, inhibitor, fluorescence", "endpoint": "IC50", "value": "0.49 µM"}
{"SMILES": "CC[C@@H]1CN2CCc3c([nH]c4cccc(OC)c34)[C@H]2C[C@@H]1/C(=C\\OC)C(=O)OC", "tested on": "dog Hepatocyte", "test": "metabolic stability", "test system": "hepatocytes", "endpoint": "half-life", "value": "> 2 h"}
{"SMILES": "CCN(CC)CCO[C@H]1CC[C@@]2(C)C(=CC[C@@H]3[C@@H]2CC[C@]2(C)C(=O)CC[C@@H]32)C1", "tested on": "MA104", "test": "cell growth or viability, MTS", "setting": "24 h", "endpoint": "CC50", "value": "219 µM"}
